# Measurements reported in ChEMBL document CHEMBL3868592, “Analogues of Marine Guanidine Alkaloids Are in Vitro Effective against Trypanosoma cruzi and Selectively Eliminate Leishmania (L.) infantum Intracellular Amastigotes” (J Nat Prod, 2016).
# Calls of active or inactive are those of the source. The calls are words filed in the database; no cut-off is given here.
# What was measured:
# Leishmania infantum [1] = test: Antileishmanial activity against Leishmania infantum MHOM/BR/1972/LD amastigote forms infected in BALB/c mouse peritoneal macrophages assessed as reduction in parasite viability after 120 hrs by giemsa staining based light microscopy; assay type: functional
# Outline: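 BALB/c peritoneal macrophages seeded at 1×10^5/well for 24 h, then infected with hamster spleen-derived amastigotes (1:10 macrophage:amastigote, 24 h, 37 °C, 5% CO2). Compound exposure for 120 h, highest 100 μM. Cells MeOH-fixed and Giemsa-stained; infected macrophages counted out of 400 cells. IC50 from sigmoidal dose-response; at least two independent assays.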
# Leishmania infantum [2] = test: Antileishmanial activity against Leishmania infantum MHOM/BR/1972/LD promastigote forms […] assessed as reduction in parasite viability after 48 hrs by MTT assay; assay type: functional
# Outline: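 Late-growth-phase promastigotes (passage 5) seeded at 1×10^6/well in M-199. Compounds dissolved in DMSO, tested up to 100 μM, 48 h at 24 °C. Viability by MTT, OD 570 nm, against drug-free (100%) and cell-free blank wells; 0.5% DMSO control. IC50 from sigmoidal dose-response curves; ≥2 independent assays.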
# [3] = Cytotoxicity against mouse NCTC-929 cells assessed as decrease in cell viability after 48 hrs by MTT assay; assay type: toxicity
# Outline: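 NCTC clone 929 murine cells seeded at 6×10^4/well. Compound up to 150 μM for 48 h at 37 °C, 5% CO2. Viability read by MTT. CC50 from sigmoidal dose-response; mean of at least two independent experiments.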
# [4] = Selectivity index, ratio of CC50 for mouse NCTC-929 cells to IC50 for Trypanosoma cruzi Y trypomastigote form infected in monkey LLC-MK2 cells; assay type: functional
# [5] = Selectivity index, ratio of CC50 for mouse NCTC-929 cells to IC50 for Leishmania infantum MHOM/BR/1972/LD amastigote forms infected in BALB/c mouse macrophages; assay type: functional
# Trypanosoma cruzi [6] = test: Antitrypanosomal activity against Trypanosoma cruzi Y trypomastigote forms infected in monkey LLC-MK2 cells assessed as reduction in parasite viability after 24 hrs by resazurin assay; assay type: functional, cell-based; settings: LLC-MK2, 24 h
# Outline: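 Y-strain trypomastigotes from LLC-MK2 cultures seeded at 1×10^6/well in RPMI-1640. Compounds up to 150 μM, 24 h at 37 °C, 5% CO2. Viability by resazurin (0.011% in PBS), read at 570 nm against drug-free and cell-free wells; 0.5% DMSO control. IC50 by sigmoidal dose-response curve fitting.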
# Trypanosoma cruzi [7] = test: Potency index, ratio of benznidazole IC50 to compound IC50 for Trypanosoma cruzi Y trypomastigote forms infected in monkey LLC-MK2 cells; assay type: functional
# Leishmania infantum [8] = test: Induction of plasma membrane permeability in Leishmania infantum MHOM/BR/1972/LD promastigote form assessed as increase in fluorescence intensity at 34 uM measured every 20 mins for 60 mins by SYTOX green dye based fluorimetric assay relative to control; assay type: functional
# Outline: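 Late-growth-phase promastigotes (passage 7) washed in PBS, seeded at 2×10^6/well and loaded with 1 μM SYTOX Green for 15 min at 24 °C. Compound added; fluorescence (ex 485/em 520 nm) read every 20 min over 60 min. 0.1% Triton X-100 defined maximal permeabilization. Background, DMSO, untreated and cell-free controls included. Triplicates.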
# Leishmania infantum [9] = test: Induction of ROS generation in Leishmania infantum MHOM/BR/1972/LD promastigote form at 34 uM incubated for […] by H2DCF-DA probe based fluorimetric assay relative to untreated control; assay type: functional
# Outline: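 Promastigotes (2×10^6/well) washed in HBSS and exposed to compound for 60 min. H2DCFDA (5 μM) then added for 15 min. Fluorescence read at ex 485/em 520 nm. Sodium azide 10 mM as positive control; background, DMSO, untreated and cell-free controls included. Triplicates.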
# Peritoneal macrophage [10] = test: Antiinflammatory activity in BALB/c mouse peritoneal macrophages co-cultivated with splenocytes assessed as decrease in INF-gamma release at 15 uM after 48 hrs by flow cytometric analysis; assay type: functional
# Outline: (§1)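 Peritoneal macrophages from BALB/c mice seeded at 1.5×10^5 cells/well; after 24 h, infected where applicable with L. infantum spleen-derived amastigotes at 1:10 (macrophage:amastigote). After 24 h, cocultured where applicable with splenocytes at 6:1. Compound added for 48 h. Supernatant cytokines quantified with an inflammatory cytometric bead array by flow cytometry. Sham-treated infected macrophages served as reference.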
# Peritoneal macrophage [11] = test: Antiinflammatory activity in BALB/c mouse peritoneal macrophages infected with Leishmania infantum MHOM/BR/1972/LD amastigote form cocultivated with splenocytes assessed as decrease in INF-gamma release at 15 uM after 48 hrs by flow cytometric analysis; assay type: functional; outline: as §1
# Splenocyte = test: Antiinflammatory activity in splenocytes (unknown origin) assessed as decrease in MCP1 release at 15 uM after 48 hrs by flow cytometric analysis; assay type: functional, cell-based
# Leishmania infantum [12] = test: Induction of mitochondrial membrane potential loss in Leishmania infantum MHOM/BR/1972/LD promastigote form at 34 uM incubated for 60 mins by rhodamine-123 dye based fluorimetric assay; assay type: functional
# Outline: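 Promastigotes (2×10^6/mL) in HBSS-glucose exposed to compound for 60 min at 25 °C. Rhodamine-123 (0.3 μg/mL) then added, cells washed and resuspended in HBSS-Glc, and fluorescence read at ex 485/em 520 nm. Sodium azide 10 mM as positive control; background, DMSO and untreated controls included. Triplicates.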
Structure (SMILES),IC50 (Leishmania infantum [1]),IC50 (Leishmania infantum [2]),CC50 at 48 h [3],Ratio CC50/IC50 [4],Ratio CC50/IC50 [5],IC50 (Trypanosoma cruzi [6]),Ratio IC50 (Trypanosoma cruzi [7]),Activity (Leishmania infantum [8]),Activity (Leishmania infantum [9]),Activity (Peritoneal macrophage [10]),Activity (Peritoneal macrophage [11]),Activity (Splenocyte),Activity (Leishmania infantum [12])
CC(C)=CCC/C(C)=C/CNC(=N)N.Cl,19 µM,9 µM,116 µM,3,6,35 µM,–,–,–,–,–,–,–
C1CC[C@]2(C[C@H]3CC[C@H]4C[C@@]5(CCCCO5)[NH+]=C(N2)N34)OC1.F[B-](F)(F)F,8 µM,> 100 µM,> 150 µM,–,>19,> 100 µM,–,–,–,–,–,–,–
CCCC(=O)OCCCC[C@H]1C[C@H]2CC[C@H]3C[C@@H](C)[NH+]=C(N1)N23.F[B-](F)(F)F,> 100 µM,> 100 µM,> 150 µM,>2,–,49 µM,–,–,–,–,–,–,–
CCCCCCCCCCCC(=O)OCCCC[C@H]1C[C@H]2CC[C@H]3C[C@@H](C)[NH+]=C(N1)N23.F[B-](F)(F)F,> 100 µM,48 µM,57 µM,19,–,4 µM,4,–,–,–,–,–,–
C[C@@H]1C[C@@H]2CC[C@@H]3C[C@H](CCCCO)NC(=N1)N32,> 100 µM,> 100 µM,> 150 µM,–,–,> 100 µM,–,–,–,–,–,–,–
"CCCCCCCCC[C@@H]1C[C@@H]2CC[C@H]3C(C(=O)O)[C@@H](C)N=C(N1)N23 (single isomer, unassigned; 16)",> 100 µM,47 µM,60 µM,0.9,–,69 µM,–,–,–,–,–,–,–
CCCCCCCCCc1cc(CCCO)nc(N)n1,5 µM,42 µM,42 µM,5,8,8 µM,–,–,–,–,–,–,–
CC(=O)OCCCC[C@H]1C[C@H]2CC[C@H]3C[C@@H](C)[NH+]=C(N1)N23.F[B-](F)(F)F,> 100 µM,> 100 µM,> 150 µM,>2,–,88 µM,–,–,–,–,–,–,–
CCCCCCCCCC(=O)OCCCC[C@H]1C[C@H]2CC[C@H]3C[C@@H](C)[NH+]=C(N1)N23.F[B-](F)(F)F,> 100 µM,59 µM,84 µM,28,–,4 µM,4,–,–,–,–,–,–
C=CCOC(=O)C1=C(CCCCC[C@@H](C)O[Si](C(C)(C)C)(C(C)(C)C)C(C)(C)C)NC2=[N+]3[C@H](CC[C@@H]13)C[C@H](C)N2.CC(=O)[O-],0.8 µM,> 100 µM,2 µM,2,3,0.9 µM,17,–,–,–,–,–,–
C[C@@H]1CCC[C@]2(CCN3CC[C@]4(CCC[C@@H](C)O4)NC3=N2)O1,> 100 µM,> 100 µM,> 150 µM,–,–,> 100 µM,–,–,–,–,–,–,–
CCCCCCCCCCCCCCCCOP(=O)([O-])OCC[N+](C)(C)C [MILTEFOSINE],17 µM,–,122 µM,–,7,–,–,–,–,–,–,–,–
CCCCCCCC(=O)OCCCC[C@H]1C[C@H]2CC[C@H]3C[C@@H](C)[NH+]=C(N1)N23.F[B-](F)(F)F,> 100 µM,53 µM,100 µM,12,–,8 µM,–,–,–,–,–,–,–
O=C(Cn1ccnc1[N+](=O)[O-])NCc1ccccc1 [BENZNIDAZOLE],–,–,> 150 µM,>9,–,16 µM,–,–,–,–,–,–,–
C[C@H](O)CCCCC[C@@H]1C[C@H]2CC[C@H]3C[C@@H](C)NC(=[NH+]1)N23.F[B-](F)(F)F,49 µM,> 100 µM,> 150 µM,–,>3,> 100 µM,–,–,–,–,–,–,–
"CCCCCCCCC[C@@H]1C[C@@H]2CC[C@H]3C(C(=O)O)[C@@H](C)N=C(N1)N23.O=C(O)C(F)(F)F (single isomer, unassigned; 15)",24 µM,57 µM,70 µM,0.9,3,79 µM,–,–,–,–,–,–,–
C[C@@H]1C[C@@H]2CC[C@@H]3C[C@H](CCCCO[Si](C(C)(C)C)(C(C)(C)C)C(C)(C)C)NC(=[NH+]1)N32.F[B-](F)(F)F,18 µM,7 µM,65 µM,16,4,4 µM,–,–,–,–,–,–,–
F[B-](F)(F)F.c1ccc([C@@H]2C[C@@H]3CC[C@@H]4C[C@H](c5ccccc5)NC(=[NH+]2)N43)cc1,2 µM,34 µM,45 µM,5,20,9 µM,–,10%,60%,Active,Active,Active,70%
CCCCCC(=O)OCCCC[C@H]1C[C@H]2CC[C@H]3C[C@@H](C)[NH+]=C(N1)N23.F[B-](F)(F)F,> 100 µM,109 µM,> 150 µM,>7,–,22 µM,–,–,–,–,–,–,–
